Rows were chosen to be rich in hits. Some 3.5% of all compounds tested hit in one or more screens of this group.
FGF22 binding: binders of human FGF22 protein, primary screen, FGF22 synaptogenesis inhibitor project, biophysical, thermal shift, single point; Fibroblast growth factor 22 (Homo sapiens), Q9HCT0; recombinant FGF22 thermal shift, SYPRO orange fluorescence; percent of sucrose octasulfate shift, DMSO zero; activity (Tm shift, normalised), % at 9.99 µM; 340,000 tested, 1.5% active; AID 651658, 2012;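 active = mean Tm shift, scaled 0 neutral to 100 positive control, at about 1.3% or above, every replicate too, limit read from the data; inconclusive = no clear call, values can overlap the other calls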
Cneo AK release: Cryptococcus neoformans cell lysis inducers, primary screen, AK release luminescence, single concentration; 360,000 tested, 0.2% active; AID 651654, 2012; lysis activity, % at 15 µM; C. neoformans lysis, adenylate kinase release luminescence, 4 h; normalised: neutral wells 0, clomiphene wells 100;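 active = mean lysis activity across replicates of at least 80%, whatever share of replicates individually reach that level; inactive = mean lysis activity below 80%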
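Test system: log-phase Cryptococcus neoformans yeast cells; Quantity: yeast cell density of 5 × 10^6 cells/mL; Buffer or medium: YPD; Doses: single compound concentration per well; Timing: 4 h at 37 °C static, read 1 h later; Measured by: AK luminescence; Read-out basis: lysis from increased AK signal; Control set: Clomiphene as positive control.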
PGC1a acetyl inh: inhibitors of PGC1a acetylation signal, primary screen, cell-based, U2OS, AlphaScreen, inhibitor mode | AlphaScreen anti-acetyl-lysine; with virally co-expressed GCN5 acetyltransferase | inhibition, % at 15.6 µM | 350,000 tested, 0.17% active;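 active = every replicate shows inhibition of at least 40%; inconclusive = mean inhibition at least 40% but some replicate below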;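 note: 0% = neutral control wells and 100% = positive control wells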
Env fusion inh: inhibitors of HIV-1 Env-driven cell-cell fusion, primary screen, HeLa-JRFL effector, CEM21 target cells, luciferase. inhibition, % at 12.3 µM. AID 651610, 2012. 360,000 tested, 1.1% active;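 active = mean replicate inhibition score of at least 50 and every replicate individually at or above 50; inconclusive = only one of the two criteria met; inactive = mean below 50 and not all replicates reaching 50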;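 note: 0% = plate neutral controls and 100% = maraviroc near 300 nM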
Ecoli rRNA inh: reduced GFP signal of wild-type E. coli, primary screen, bacterial rRNA inhibitor project, GFP/RFP fluorescence, OD600, single point | GFP signal change (wild-type ribosome), % (no concentration beside the values) | AID 720706, 2013 | E. coli WT GFP vs humanized-ribosome RFP mutants, 24 h; hits give low values; DMSO median 0, no signal -100 | 350,000 tested, 1.6% active;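 active = significant combined selectivity score with lowered wild-type GFP, culture density cut under 30%, mutant RFP and density less affected; inactive = any of these conditions unmet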
ERAP1 HTS inh: human ERAP1 aminopeptidase inhibitors, primary screen, biochemical, single point, plate reader. Endoplasmic reticulum aminopeptidase 1 (Homo sapiens), Q9NZ08. recombinant ERAP1, Leu-AMC fluorescence, 60 min. inhibition, % at 10.7 µM. 340,000 tested, 0.15% active. AID 652197, 2013;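 active = mean replicate inhibition of at least 30%, or all replicates individually reaching that 30% level; inactive = mean below 30% and not every replicate reaching it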;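 note: 0% = neutral control wells and 100% = L-leucinethiol positive control wells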
Target sequence (Q9NZ08 whole entry, looked up): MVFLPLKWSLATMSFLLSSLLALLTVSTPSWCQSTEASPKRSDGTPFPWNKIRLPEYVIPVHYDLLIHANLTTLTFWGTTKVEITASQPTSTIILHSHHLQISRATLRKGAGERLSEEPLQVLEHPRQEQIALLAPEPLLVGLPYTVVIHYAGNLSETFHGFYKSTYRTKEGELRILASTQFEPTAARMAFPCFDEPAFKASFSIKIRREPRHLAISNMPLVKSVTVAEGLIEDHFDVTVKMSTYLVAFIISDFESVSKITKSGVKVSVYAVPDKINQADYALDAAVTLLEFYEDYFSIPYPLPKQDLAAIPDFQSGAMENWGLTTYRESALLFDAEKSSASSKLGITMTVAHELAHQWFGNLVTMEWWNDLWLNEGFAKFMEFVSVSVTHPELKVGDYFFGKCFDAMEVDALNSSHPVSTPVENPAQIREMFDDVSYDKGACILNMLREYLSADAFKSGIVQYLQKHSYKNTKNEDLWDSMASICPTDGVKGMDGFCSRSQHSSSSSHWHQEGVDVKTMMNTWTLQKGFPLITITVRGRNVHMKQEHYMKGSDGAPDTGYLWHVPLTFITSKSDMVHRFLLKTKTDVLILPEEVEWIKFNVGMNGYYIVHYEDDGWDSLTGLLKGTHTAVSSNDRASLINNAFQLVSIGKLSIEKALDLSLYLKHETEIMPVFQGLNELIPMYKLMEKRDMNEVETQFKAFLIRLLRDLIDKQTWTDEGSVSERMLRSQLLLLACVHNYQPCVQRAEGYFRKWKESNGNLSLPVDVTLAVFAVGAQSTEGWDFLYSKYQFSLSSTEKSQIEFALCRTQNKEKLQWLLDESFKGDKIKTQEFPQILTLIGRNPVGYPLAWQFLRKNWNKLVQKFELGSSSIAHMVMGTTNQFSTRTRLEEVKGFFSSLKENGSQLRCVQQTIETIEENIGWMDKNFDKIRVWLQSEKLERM
* marks the source's active call; other numbers are inactive results; [ ] = another dose, or the depositor's remark.

CCOC(=O)N1CCC(N2CCCC(CO)(Cc3cccc(OC)c3)C2)CC1 (stereo unspecified) was read as FGF22 binding 43*, Env fusion inh -12, Ecoli rRNA inh 3 and ERAP1 HTS inh 0.
For COc1cc(CNc2ccc(O)cc2)cc(Br)c1OCc1ccccc1F the results were Cneo AK release -1 and PGC1a acetyl inh 8.
CSCCC(C(=O)NCc1ccccc1)n1c(-c2ccc3c(c2)CCO3)nc2ccccc21 (stereo unspecified) was read as FGF22 binding 0, Env fusion inh -31, Ecoli rRNA inh -17* and ERAP1 HTS inh -2.
Screening COc1cccc(CNS(=O)(=O)c2cc(Br)ccc2Br)c1 returned FGF22 binding 1, Cneo AK release -2, PGC1a acetyl inh -8, Env fusion inh 9 and Ecoli rRNA inh -48.
For C[C@@H]1CN([C@@H](C)CO)C(=O)Cc2cc(NC(=O)Nc3cccc4ccccc34)ccc2O[C@@H]1CN(C)Cc1ccc(C(=O)O)cc1 the results were FGF22 binding 0, Cneo AK release 115*, PGC1a acetyl inh 2, Ecoli rRNA inh -5 and ERAP1 HTS inh -2.
Screening CN1C(=O)c2cc(NS(=O)(=O)c3ccc(F)cc3)ccc2OC[C@H]2O[C@@H](CC(=O)NCC(F)(F)F)CC[C@@H]21 returned Ecoli rRNA inh 2.
COc1ccc(NC(=S)N(CCCN2CCOCC2)Cc2cn(C)c3ccccc23)cc1 was read as FGF22 binding 0, Env fusion inh 2, Ecoli rRNA inh 7 and ERAP1 HTS inh 0.
Screening Cc1ccc(NC(=O)CN2C(=O)S/C(=C/c3ccc(-c4cccc(C(=O)O)c4)o3)C2=O)cc1 returned FGF22 binding 43*, PGC1a acetyl inh -10, Env fusion inh 3, Ecoli rRNA inh -20 and ERAP1 HTS inh 1.
CC(C)c1ccc(NC(=O)c2csnn2)cc1 was read as FGF22 binding 0, Cneo AK release -5, PGC1a acetyl inh -12, Ecoli rRNA inh 8 and ERAP1 HTS inh -4.
`C[C@@H]1CN([C@@H](C)CO)C(=O)CCCn2cc(nn2)CO[C@@H]1CN(C)C(=O)Nc1ccc(-c2cccs2)cc1` gave FGF22 binding 0, Cneo AK release 3, PGC1a acetyl inh -1, Ecoli rRNA inh -3 and ERAP1 HTS inh -3.
Screening COc1ccc(C2C(C(=O)c3cccs3)=C(O)C(=O)N2c2cccc(C)n2)cc1 (stereo unspecified) returned FGF22 binding 0, Env fusion inh -4, Ecoli rRNA inh -18* and ERAP1 HTS inh 8.
CN(c1ccccc1)S(=O)(=O)c1cccc(C(=O)NCc2ccccc2)c1 was read as FGF22 binding 0, Cneo AK release 2, PGC1a acetyl inh 2, Env fusion inh 6, Ecoli rRNA inh -34 and ERAP1 HTS inh -5.
`COc1ccc(C(=O)N/C(=C\c2cccc([N+](=O)[O-])c2)C(=O)Nc2cccc(C(=O)O)c2)cc1` gave FGF22 binding 43*, PGC1a acetyl inh -1, Env fusion inh -8, Ecoli rRNA inh 15 and ERAP1 HTS inh -40.
Screening NS(=O)(=O)c1ccc(N/C=C\C(=O)c2cccc3ccccc23)cc1 returned Env fusion inh -4.
Screening COc1cccc(-c2ccc(C#N)c(=O)[nH]2)c1 returned FGF22 binding 43*, Env fusion inh -70 and ERAP1 HTS inh -4.
Cc1ccc([N+](=O)[O-])cc1NC(=O)C(Sc1ccccc1)c1ccccc1 (stereo unspecified) was read as Env fusion inh 67*.
For CN(C)S(=O)(=O)c1ccc(-c2csc(N/N=C/c3ccco3)n2)cc1 the results were FGF22 binding 0, PGC1a acetyl inh 7, Env fusion inh 29, Ecoli rRNA inh -20* and ERAP1 HTS inh -2.
`CCn1c(CCc2ccccc2)nc2ccccc21` gave FGF22 binding 0, Cneo AK release -2, PGC1a acetyl inh -3, Env fusion inh -6, Ecoli rRNA inh -23* and ERAP1 HTS inh 1.
`O=C(CCN1CCOCC1)NNC(=S)NC(=O)c1ccc(Br)cc1` gave FGF22 binding 0, Env fusion inh -10, Ecoli rRNA inh -31 and ERAP1 HTS inh 1.
Screening CCCCC1CCC(C(=O)Nc2ccccc2N2CCOCC2)CC1 (stereo unspecified) returned FGF22 binding 0, Cneo AK release 2, PGC1a acetyl inh 1, Env fusion inh 2, Ecoli rRNA inh 0 and ERAP1 HTS inh -3.
Screening COC(=O)CNC(c1ccccc1)c1cc(Br)ccc1NC(=O)OCc1ccccc1 (stereo unspecified) returned Cneo AK release 2 and PGC1a acetyl inh 5.
Screening O=[N+]([O-])c1ccc(NN=Cc2ccc(O)cc2)nc1 returned FGF22 binding 0, Cneo AK release 0, PGC1a acetyl inh -27, Env fusion inh -107, Ecoli rRNA inh -13 and ERAP1 HTS inh 0.
For CN(C)S(=O)(=O)c1ccc(C(=O)NCC[N+]2(C)CCCCCC2)o1 the results were FGF22 binding 0, Cneo AK release -3, PGC1a acetyl inh -1, Env fusion inh 14, Ecoli rRNA inh 8 and ERAP1 HTS inh 41*.
For O=C(C[C@@H]1CC[C@@H]2[C@H](COC[C@H](O)CN2Cc2cccc(Cl)c2)O1)Nc1nccs1 the results were FGF22 binding 0, Cneo AK release 0, PGC1a acetyl inh -3, Env fusion inh 4[16.7 µM], Ecoli rRNA inh -3 and ERAP1 HTS inh 1.
O=C(NCCc1ccccc1)c1c(F)cccc1F was read as FGF22 binding 43*, Cneo AK release -3, PGC1a acetyl inh 0, Env fusion inh -29, Ecoli rRNA inh 20 and ERAP1 HTS inh 0.
For CCOC(=O)C1CCCN(C(=O)c2ccncc2)CC1 (stereo unspecified) the results were FGF22 binding 0, Cneo AK release -1, Env fusion inh 9, Ecoli rRNA inh 4 and ERAP1 HTS inh -2.
For O=C(Nc1ccccc1)N1CCCC(c2nc(-c3ccc(F)cc3)no2)C1 (stereo unspecified) the results were Cneo AK release 0 and PGC1a acetyl inh -7.
Screening CCOCCCNCC(=O)Nc1ccc(OC(F)(F)F)cc1 returned Cneo AK release 1, PGC1a acetyl inh 1 and Env fusion inh -105.
